27 compounds from ChEMBL document CHEMBL1142014, “Synthesis and activity of 4,5-diarylimidazoles as human CB1 receptor inverse agonists” (Bioorg Med Chem Lett, 2005) can be followed below.

One may read the IC50 as the concentration needed to halve the response being measured. In general, half-life refers to the time in which the quantity being followed falls by half. Read a high half-life as slow loss. As usually defined, the EC50 is the midpoint of the concentration-response curve. The bioavailability is dose-corrected exposure relative to a reference, in per cent. Low readings indicate little systemic uptake, high ones much systemic uptake.

SMILES strings stand for the structures.

The target in data set [1] is T1, Cannabinoid receptor 1 (Homo sapiens, UniProt P21554). Nature of the data set: biochemical. It counts as cell-based, CHO.
A short description of data set [2]: Half life in rat. It counts as ADME. Conditions: in vivo. In short, it runs like this: (§1)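 Male Sprague–Dawley rats dosed 1.0 mg/kg iv via an implanted cannula (n = 1 or 2) and 2.0 mg/kg po by gavage (n = 3). Both doses were formulated at 1 mg/mL in TWEEN 80:EtOH:water (10:23:67). Plasma drug levels were measured by LC–MS/MS after protein precipitation, and PK parameters were derived. AUC was normalised to dose.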

The nature of data set [3]: Volume distribution at steady state in rat. It counts as ADME, organism-based. As to conditions: in vivo, read-out: Vdss. In short, it runs like this:
as §1

Data set [4] deals with T1, Cannabinoid receptor 1. Nature of the data set: Effective concentration against human recombinant cannabinoid receptor type 1 expressed in Chinese Hamster Ovary (CHO) cells. It counts as cell-based. In short, it runs like this:
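Functional assay on recombinant human CB1 receptor expressed in CHO cells, run in the presence of forskolin.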

Data set [5] can be described thus: Plasma clearance in rat. It counts as ADME, organism-based. As to conditions: read-out: Clp. In short, it runs like this:
as §1

Data set [6] in a line: Brain-to-plasma ratio after 1 hr in rat. It counts as ADME. In short, it runs like this:
(§2)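 Male Sprague-Dawley rats given 1.0 mg/kg iv by tail vein, formulated at 1 mg/mL in TWEEN 80:EtOH:water (10:23:67). Sampled at 0.25, 1, 2 and 4 h (n = 3 per time point). Plasma and brain levels measured by LC–MS/MS and expressed as the brain/plasma ratio.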

Data set [7] is described as follows: Normalised area under the concentration time curve in rat. It counts as ADME. In short, it runs like this: as §1
Data set [8] is described as follows: Oral bioavailability in rat. It counts as ADME, organism-based. As to conditions: in vivo. In short, it runs like this: as §1
Data set [9] in a line: Brain-to-plasma ratio after 2 hrs in rat. It counts as ADME. In short, it runs like this: as §2
Data set [10] can be described thus: (§3) Brain-to-plasma ratio after 4 hrs in rat. It counts as ADME. In short, it runs like this:
as §2

Data set [11] can be described thus: Brain-to-plasma ratio after 0.25 hrs in rat. It counts as ADME. In short, it runs like this: as §2
The nature of data set [12]: as §3. It counts as ADME, cell-free. As to conditions: read-out: B/P. In short, it runs like this: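 Male Sprague-Dawley rats were given 1.0 mg/kg iv via the tail vein, formulated at 1 mg/mL in TWEEN 80:EtOH:water (10:23:67). Three rats were used at each time point (0.25, 1, 2 and 4 h). Brain and plasma concentrations were measured by LC–MS/MS, and the brain-to-plasma ratio was taken at each time.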

T1 sequence (P21554 whole entry): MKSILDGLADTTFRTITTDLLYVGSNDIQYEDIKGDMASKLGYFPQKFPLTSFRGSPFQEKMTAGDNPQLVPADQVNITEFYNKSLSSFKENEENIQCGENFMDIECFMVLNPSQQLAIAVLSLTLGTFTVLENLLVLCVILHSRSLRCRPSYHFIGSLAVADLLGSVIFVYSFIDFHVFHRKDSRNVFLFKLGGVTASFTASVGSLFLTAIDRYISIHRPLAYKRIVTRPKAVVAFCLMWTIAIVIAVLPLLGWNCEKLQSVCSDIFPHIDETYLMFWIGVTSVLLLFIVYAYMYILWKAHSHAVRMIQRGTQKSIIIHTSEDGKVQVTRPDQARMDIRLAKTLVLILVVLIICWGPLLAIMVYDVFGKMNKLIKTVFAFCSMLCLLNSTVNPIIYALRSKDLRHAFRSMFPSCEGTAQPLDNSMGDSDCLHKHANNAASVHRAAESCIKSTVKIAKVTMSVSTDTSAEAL

Compound `O=C(NC1CCCCC1)c1nc(-c2ccc(Cl)cc2)c(-c2ccc(Cl)cc2)o1` registered an IC50 on Cannabinoid receptor 1 [1] of 500 nM.

As to `Cn1c(C(=O)NC2CCCCC2)nc(-c2ccc(Cl)cc2Cl)c1-c1ccc(Cl)cc1`, the half-life in [2] is 1.9 h. In addition, the Vd in data set [3] stood at 1.9 L/kg. Besides, the EC50 at Cannabinoid receptor 1 [4] was found to be 18 nM. Besides, in [5], the clearance was found to be 20 mL/min/kg. Also, in data set [6], the Kp at 1 h was determined as 2.1. This compound also returned an IC50 on Cannabinoid receptor 1 [1] of 4 nM. In data set [7], this compound returned an AUC nom of 1.8 µM·kg·h/mg. This compound also yielded a bioavailability in data set [8] of 30%. Also, the Kp at 2 h in [9] turned out to be 1.3. For the same compound, the Kp at 4 h in data set [10] was determined as 2.6. The Kp at 0.25 h in data set [11] came out at 0.8.

In the case of `CCn1c(C(=O)NC2CCCCC2)nc(-c2ccc(Cl)cc2Cl)c1-c1ccc(Cl)cc1`, the IC50 against Cannabinoid receptor 1 [1] is 4.1 nM.

`Cn1c(C(=O)NN2CCCCC2)nc(-c2ccc(Cl)cc2Cl)c1-c1ccc(Cl)cc1Cl` registered an IC50 against Cannabinoid receptor 1 [1] of 16 nM.

Turning to `Cn1c(C(=O)NN2CCCCC2)nc(-c2ccc(Cl)cc2)c1-c1ccc(Cl)cc1Cl`, the IC50 against Cannabinoid receptor 1 [1] is 190 nM.

`CCCCCCNC(=O)c1nc(-c2ccc(Cl)cc2)c(-c2ccc(Cl)cc2)n1C` registered a concentration for half-maximal inhibition (IC50) against Cannabinoid receptor 1 [1] of 540 nM.

Compound `Cn1c(C(=O)N2CCCCC2)nc(-c2ccc(Cl)cc2)c1-c1ccc(Cl)cc1` returned an IC50 against Cannabinoid receptor 1 [1] of 1100 nM.

Turning to `Cn1c(C(=O)NC2CCCCCC2)nc(-c2ccc(Cl)cc2Cl)c1-c1ccc(Cl)cc1`, half-maximal inhibition against Cannabinoid receptor 1 [1] (IC50) required 8 nM.

With `O=C(NC1CCCCC1)c1nc(-c2ccc(Cl)cc2Cl)c(-c2ccc(Cl)cc2Cl)o1`, the half-maximal inhibitory concentration (IC50) at Cannabinoid receptor 1 [1] amounted to 70 nM.

Regarding `Cc1ccc(-c2nc(C(=O)NC3CCCCC3)n(C)c2-c2ccc(C)cc2)cc1`, it took 900 nM to reach half-maximal inhibition against Cannabinoid receptor 1 [1] (IC50).

Turning to `O=C(NN1CCCCC1)c1nc(-c2ccc(Cl)cc2)c(-c2ccc(Cl)cc2Cl)o1`, inhibition on Cannabinoid receptor 1 [1] was half-maximal at 470 nM (IC50).

On Cannabinoid receptor 1 [1], `O=C(NC1CCCCC1)c1nc(-c2ccc(Cl)cc2)c(-c2ccc(Cl)cc2Cl)o1` returned a half-maximal inhibitory concentration (IC50) of 1000 nM.

On to `CN(C(=O)c1nc(-c2ccc(Cl)cc2Cl)c(-c2ccc(Cl)cc2)n1C)C1CCCCC1`, for which, on Cannabinoid receptor 1 [1], half-maximal inhibition (IC50) required 70 nM.

At Cannabinoid receptor 1 [1], `Cn1c(C(=O)NC(C)(C)C)nc(-c2ccc(Cl)cc2)c1-c1ccc(Cl)cc1` yielded a 50% inhibitory concentration (IC50) of 900 nM.

For `O=C(NN1CCCCC1)c1nc(-c2ccc(Cl)cc2Cl)c(-c2ccc(Cl)cc2Cl)o1`, on Cannabinoid receptor 1 [1], the IC50 was 200 nM.

The compound `O=C(NN1CCCCC1)c1nc(-c2ccc(Cl)cc2Cl)c(-c2ccc(Cl)cc2)o1` came in with a 50% inhibitory concentration (IC50) at Cannabinoid receptor 1 [1] of 260 nM.

As for `O=C(NC1CCCCC1)c1nc(-c2ccc(Cl)cc2Cl)c(-c2ccc(Cl)cc2)o1`, the midpoint of inhibition against Cannabinoid receptor 1 [1], the IC50, lay at 80 nM.

Compound `O=C(NN1CCCCC1)c1nc(-c2ccc(Cl)cc2)c(-c2ccc(Cl)cc2)[nH]1` registered an IC50 against Cannabinoid receptor 1 [1] of 6000 nM.

Compound `Cn1c(C(=O)NN2CCCCC2)nc(-c2ccccc2)c1-c1ccccc1` returned an IC50 against Cannabinoid receptor 1 [1] of 1900 nM.

Compound `Cn1c(C(=O)NC2CCCC2)nc(-c2ccc(Cl)cc2Cl)c1-c1ccc(Cl)cc1` showed an IC50 against Cannabinoid receptor 1 [1] of 17 nM.

`Cn1c(C(=O)NC2CCCCC2)nc(-c2ccc(Cl)cc2Cl)c1-c1ccc(Cl)cc1Cl`: at Cannabinoid receptor 1 [1], the IC50 amounted to 5.2 nM.

In the case of `Cn1c(C(=O)NN2CCCCC2)nc(-c2ccc(Cl)cc2)c1-c1ccc(Cl)cc1`, the EC50 at Cannabinoid receptor 1 [4] was 100 nM. This compound also returned an IC50 against Cannabinoid receptor 1 [1] of 260 nM.

Take `Cn1c(C(=O)N2CCCCC2)nc(-c2ccccc2)c1-c1ccccc1`: at Cannabinoid receptor 1 [1], half-maximal inhibition (IC50) required 19000 nM.

Consider `Cn1c(C(=O)Nc2ccccc2)nc(-c2ccc(Cl)cc2Cl)c1-c1ccc(Cl)cc1`, for which, at Cannabinoid receptor 1 [1], half-maximal inhibition (IC50) required 60 nM.

Consider `Cn1c(C(=O)NC2CCCCC2)nc(-c2ccc(Cl)cc2)c1-c1ccc(Cl)cc1`, for which the EC50 on Cannabinoid receptor 1 [4] was found to be 500 nM. At Cannabinoid receptor 1 [1], this compound showed an IC50 of 450 nM.

The compound `Cn1c(C(=O)NC2CCCCC2)nc(-c2ccc(Cl)cc2)c1-c1ccc(Cl)cc1Cl` gave an IC50 against Cannabinoid receptor 1 [1] of 46 nM.

For `Cn1c(C(=O)NN2CCCCC2)nc(-c2ccc(Cl)cc2Cl)c1-c1ccc(Cl)cc1`, the half-life in [2] was 2.4 h. Also, the Vd in [3] was found to be 3.7 L/kg. For the same compound, the EC50 at Cannabinoid receptor 1 [4] stood at 5 nM. For the same compound, in data set [5], the clearance was 28 mL/min/kg. Further, the Kp at 1 h in data set [6] came to 3.6. Also, the IC50 against Cannabinoid receptor 1 [1] was determined as 6.1 nM. This compound showed an AUC nom in data set [7] of 1.3 µM·kg·h/mg. This compound also registered a bioavailability in [8] of 50%. Further, the Kp at 2 h in data set [9] was 2.9. The Kp at 4 h in data set [12] was determined as 3.4. Also, in data set [11], the Kp at 0.25 h is 3.
